# Results from different studies.
# Lines come from different studies, so protocols differ.
# Target: D(1A) dopamine receptor (DRD1, Homo sapiens, UniProt P21728)
Structure (SMILES),assay,conditions,measurement,value
CC(C)N1CCC[C@H]1CNC(=O)c1cn(C2CCCC2)c(=O)c2c1c1ccccc1n2C,"ligand displacement, radioligand",10 µM,inhibition,5%
Nc1ncc(-c2nc(N3CCOCC3)nc(N3CCOCC3)n2)c(C(F)F)n1,"cell-free assay, radioligand",10 µM,remaining signal,90.9%
COCc1c(-c2cc3cc(C)cc(OC)c3s2)c2c(N)ncnn2c1CN1CCNC(=O)C1,"ligand displacement, radioligand",10 µM,inhibition,10%
Cn1cncc1[C@@](O)(COc1ccc(C#N)cc1-c1ccc(OC(F)(F)F)cc1)c1ccc(C#N)cc1,ligand displacement,10 µM,inhibition,19%
COc1ccc(S(=O)(=O)N2CCCCC2)cc1C,"ligand displacement, radioligand",10 µM,inhibition,< 30%
c1ccc(C(NCCNC(c2ccccc2)c2ccccc2)c2ccccc2)cc1,cell-free assay,10 µM,inhibition,24%
CCN(CC)CCCC[C@H](NC(=O)[C@H](CC(C)C)NC(=O)[C@H](C)NC(=O)[C@H](Cc1ccccc1)NC(=O)c1ccc(C(C)(C)C)cc1)C(=O)N[C@@H](CO)C(=O)OC,"ligand displacement, radioligand",10 µM,inhibition,4%
CN(CCN1CCC(OC(=O)Nc2ccccc2-c2ccccc2)CC1)C(=O)c1ccc(CN2CCC(C(N)=O)CC2)cc1,"ligand displacement, radioligand",1 µM,inhibition,1%
C[C@H](C(=O)N[C@H]1COc2ccccc2[C@@H]1S(C)(=O)=O)c1ccc(F)cc1,cell-free assay,10 µM,inhibition,-6%
Clc1ccc2c(C3CCN(CCc4c[nH]c5ccccc45)CC3)c[nH]c2c1,"ligand displacement, radioligand",10 µM,inhibition,100%
Cc1c(N2CCNCC2)nc2ccc(Br)cc2c1C(=O)NC[C@H](CCC(=O)O)c1ccccc1Cl,ligand displacement,10 µM,inhibition,31.6%
CC(Cc1ccccc1)NCCn1cnc2c1c(=O)n(C)c(=O)n2C (stereo not drawn),"ligand displacement, radioligand",10 µM,inhibition,8%
